Data set [1] can be described thus: folding enthalpy; higher = less favourable; fluorescence melt of hairpins on a sequencing array, two-state fit. The conditions noted are these: sodium 0.088 M. The method, boiled down: (§1)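 In 50 mM Na-HEPES pH 8.0 containing 25 mM NaCl, hairpins from the library on a sequenced MiSeq flow cell were imaged for Cy3 fluorescence at 2.5 °C steps up to 60 °C, with Cy3 and quencher oligos annealed. After normalisation to pre-quench Cy3 and to control constructs, two-state fits with bootstrapping gave melting temperature and folding enthalpy. Four replicates were combined by inverse-variance weighting, and fitted temperatures were shifted up by 9.35 °C to match UV melts.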

The nature of data set [2]: melting temperature; fluorescence melt of hairpins on a sequencing array, two-state fit, raised by 9.35 °C to match UV melts. The settings on record: sodium 0.088 M. The method, boiled down:
as §1

As for GCTCACGAAAGTGCCAGC ((((((....)))..))), in data set [1], the folding enthalpy is -13.1 kcal/mol. The Tm in data set [2] was found to be 33.5 °C.
Taken in the same sequence, the figures for GCTGCCGAAAGGCTGAGC ((((((....)))..))) were -16.2 kcal/mol and 50.1 °C.
Taken in the same sequence, the figures for GTCTCCGCGAAAGCGGAC (((..(((....)))))) were -6.7 kcal/mol and 34.2 °C.
Taken in the same sequence, the figures for GTCGCCGAAAGGCGTGAC ((((((....)))..))) were -8.03 kcal/mol and 36.3 °C.
Regarding GATCCCTGCTGGGATC ((((((....)))))), in data set [1], the folding enthalpy was -39.5 kcal/mol. For the same sequence, in data set [2], the Tm was determined as 60.2 °C.
Taken in the same sequence, the figures for GATCATAAAATGATC ((((((...)))))) were -30.7 kcal/mol and 48 °C.
For GATCGTTAAGACGATC ((((((....)))))), in that order: -43.2 kcal/mol and 55.4 °C.
In the case of GCCGGGCGAAAGCACAGC ((.(.((....)).).)), the folding enthalpy in data set [1] was -16.9 kcal/mol. Also, in data set [2], the Tm is 53.8 °C.
For GCTCAGCGAAAGCTGTGC ((.((((....)))).)), in that order: -21.5 kcal/mol and 64.2 °C.
For the sequence GATCACAGCGGTGATC ((((((....)))))), the folding enthalpy in data set [1] was -29.1 kcal/mol. For the same sequence, in data set [2], the Tm came to 56.3 °C.
For GGTGTCGAAAGACAACC ((((((....))).))), in that order: -26.1 kcal/mol and 55.7 °C.
Consider GTTAGACCGAAAGGTAAC (((..(((....)))))), for which the folding enthalpy in data set [1] was -11.2 kcal/mol. For the same sequence, in data set [2], the Tm stood at 30.2 °C.
Regarding GATCTGAGTGCAGATC ((((((....)))))), the folding enthalpy in data set [1] is -31.1 kcal/mol. Also, the Tm in data set [2] is 49.2 °C.
For GATACCGAAAGGTATC ((((((....)))))), in that order: -38.6 kcal/mol and 62.5 °C.
Taken in the same sequence, the figures for GTTGAAGGAAACTCCAAC ((((.((....)).)))) were -17.5 kcal/mol and 29.5 °C.
For TTGTGGAAACACAA (((((....))))), in that order: -19.7 kcal/mol and 40.4 °C.
For the sequence GCACCCGGAAACGAGCGC ((.(.((....)).).)), in data set [1], the folding enthalpy was -29.2 kcal/mol. Further, in data set [2], the Tm is 34.7 °C.
For GCAATGCGAAAGCAGTGC (((.(((....))).))), in that order: -33.6 kcal/mol and 65.6 °C.
Taken in the same sequence, the figures for GGTCAGCGAAAGCTTACC (((.(((....))).))) were -31.8 kcal/mol and 48.9 °C.
For GCTGCGGCGAAAGCCAGC (((..(((....)))))), in that order: -10.7 kcal/mol and 57.4 °C.
With GCTTAAACGAAAGTTAGC (((..(((....)))))), in data set [1], the folding enthalpy is -16.2 kcal/mol. Moreover, the Tm in data set [2] worked out at 33.9 °C.
For GATCCCAATAGGGATC ((((((....)))))), in that order: -36.5 kcal/mol and 64.8 °C.
Taken in the same sequence, the figures for GATCTGTAACAGATC ((((((...)))))) were -33.5 kcal/mol and 48.6 °C.
Taken in the same sequence, the figures for GCCGGCGAAAGCCATGGC ((((((....)))..))) were -19.9 kcal/mol and 56.1 °C.
As to GCTTGTGGAAACACGAGC (((.(((....))).))), the folding enthalpy in data set [1] is -37.8 kcal/mol. Also, the Tm in data set [2] worked out at 54.5 °C.
For GTCGAAGGAAACTTTGGC (.(.(((....))).).), in that order: -22.4 kcal/mol and 29.9 °C.
For GGTCCCCGAAAGGGTACC (((.(((....))).))), in that order: -24.1 kcal/mol and 53.3 °C.
Taken in the same sequence, the figures for GCTTGGGGAAACCCAAGC (((((((....))))))) were -43.6 kcal/mol and 68.3 °C.
As to GCGTTCGAAAGAAGGCGC ((((((....)))..))), the folding enthalpy in data set [1] was -33.6 kcal/mol. For the same sequence, the Tm in data set [2] stood at 55.6 °C.
For CGCGGATAGTCCGCG ((((((...)))))), in that order: -40.8 kcal/mol and 63.6 °C.
For GAACCCCGAAAGGGTTTC (((.(((....))).))), the folding enthalpy in data set [1] is -16.2 kcal/mol. Also, the Tm in data set [2] came out at 47.8 °C.
As to GTGTATGGAAACATACAC (((((((....))))))), the folding enthalpy in data set [1] was -42 kcal/mol. The Tm in data set [2] amounted to 57.2 °C.
For GATCGAAGCCTCGATC ((((((....)))))), in that order: -33 kcal/mol and 50.9 °C.
Consider GCAATGCGAAAGCTCTGC (((..((....))..))), for which the folding enthalpy in data set [1] was -16.1 kcal/mol. For the same sequence, the Tm in data set [2] was determined as 37.2 °C.
For GGATACGAAAGTACATCC ((((((....)))..))), the folding enthalpy in data set [1] is -17.1 kcal/mol. For the same sequence, the Tm in data set [2] was determined as 34.5 °C.
Taken in the same sequence, the figures for GGCTAGGGAAACCTGGCC (((.(((....))).))) were -44.8 kcal/mol and 55.5 °C.
Taken in the same sequence, the figures for GTTTCGGGAAACTGAGAC ((.((.(....).)).)) were -13.2 kcal/mol and 35.7 °C.
For GAGAAAGGAAACTTTCTC (((((((....))))))), in that order: -39.2 kcal/mol and 50.8 °C.
On to GAGTGGGAAACCACTC ((((((....)))))), for which, in data set [1], the folding enthalpy was -33.6 kcal/mol. Further, in data set [2], the Tm is 60.7 °C.
Taken in the same sequence, the figures for GGATTTGGAAACGAATCC (((((.(....).))))) were -34.9 kcal/mol and 46.1 °C.
Taken in the same sequence, the figures for GGCTCTGGAAACAAAGCC ((((.((....)).)))) were -29.9 kcal/mol and 38 °C.
For GTTTTAGGAAACTAAGAC ((.((((....)))).)), in that order: -15.7 kcal/mol and 29 °C.
With GATCCTATTGAGGATC ((((((....)))))), the folding enthalpy in data set [1] was -40.9 kcal/mol. The Tm in data set [2] came out at 51.4 °C.
Taken in the same sequence, the figures for GTGGTCCGAAAGGAACAC (((.(((....))).))) were -33.6 kcal/mol and 65.4 °C.
Taken in the same sequence, the figures for GGCTGTACGAAAGTAGCC (((..(((....)))))) were -27.5 kcal/mol and 51.1 °C.
As to GCGCCGGCGAAAGCCCGC (((..(((....)))))), the folding enthalpy in data set [1] was -15.2 kcal/mol. Besides, the Tm in data set [2] turned out to be 55.5 °C.
Consider GTTCCTGGAAACAGGGAC ((.((((....)))).)), for which, in data set [1], the folding enthalpy is -35.1 kcal/mol. Besides, the Tm in data set [2] was 50.8 °C.
As for GCAATTCGAAAGAACTGC (((.(((....))).))), the folding enthalpy in data set [1] is -31.4 kcal/mol. Further, in data set [2], the Tm was determined as 43.4 °C.
Taken in the same sequence, the figures for GTTGCCGAAAGGCCGAAC ((((((....)))..))) were -7.22 kcal/mol and 27.1 °C.
For GATCCGTAATCGGATC ((((((....)))))), in that order: -34.4 kcal/mol and 57 °C.
Taken in the same sequence, the figures for GTGGGCTCGAAAGAGCAC (((..(((....)))))) were -26 kcal/mol and 65.5 °C.
Regarding GATAATGAAAATTATC ((((((....)))))), in data set [1], the folding enthalpy is -20.5 kcal/mol. Besides, the Tm in data set [2] amounted to 37.9 °C.
For GGGTTCGAAAGAAGTCCC ((((((....)))..))), in that order: -20.2 kcal/mol and 32.7 °C.
For GATCGGGGAAACTCGGTC ((.((.(....).)).)), in that order: -28.3 kcal/mol and 38 °C.
Taken in the same sequence, the figures for GCCCTTGGAAACAAGAGC ((.((((....)))).)) were -21.4 kcal/mol and 37.6 °C.
As to GTACCCGAAAGGGGCTAC ((((((....)))..))), the folding enthalpy in data set [1] was -14.3 kcal/mol. The Tm in data set [2] worked out at 41.4 °C.
Taken in the same sequence, the figures for GACGCCGAAAGGCACGTC ((((((....)))..))) were -13.4 kcal/mol and 48.5 °C.
For GGTGGTGGAAACGCCACC (((((.(....).))))), in that order: -35.4 kcal/mol and 63.5 °C.
Taken in the same sequence, the figures for GAATTCCGAAAGGATTC (((.(((....)))))) were -20.2 kcal/mol and 38.4 °C.
As for GCCGGGCGAAAGCTCAGC ((.(.((....)).).)), the folding enthalpy in data set [1] was -16.9 kcal/mol. Moreover, in data set [2], the Tm is 44.4 °C.
GTGCATGGAAACATGCGC (.(((((....))))).): in data set [1], the folding enthalpy is -21.5 kcal/mol. The Tm in data set [2] was determined as 56.9 °C.
Taken in the same sequence, the figures for GAATGTGGAAACACGTTC (((.(((....))).))) were -32.3 kcal/mol and 47.8 °C.
For GATCCACAGTTGGATC ((((((....)))))), in that order: -41 kcal/mol and 49.3 °C.
For GCCCCCCCGAAAGGGGGC (((..(((....)))))), in that order: -11.2 kcal/mol and 65.2 °C.
With GACGACCCGAAAGGGGTC (((..(((....)))))), the folding enthalpy in data set [1] is -10.1 kcal/mol. For the same sequence, in data set [2], the Tm was 42.3 °C.
For GTGCTCGGAAACGAACAC (((.(((....))).))), in that order: -35.3 kcal/mol and 47.6 °C.
Taken in the same sequence, the figures for GCGACGCGAAAGCGATGC ((..(((....)))..)) were -24.1 kcal/mol and 61.8 °C.
On to GAAATAGGAAACTATTTC (((((((....))))))), for which the folding enthalpy in data set [1] is -44.1 kcal/mol. Further, in data set [2], the Tm came out at 46.4 °C.
As to GGAACGCGAAAGCGCTCC (((.(((....))).))), the folding enthalpy in data set [1] was -28.2 kcal/mol. For the same sequence, the Tm in data set [2] was determined as 55.8 °C.
Turning to GGAGGCCGAAAGGCTCC (((.(((....)))))), the folding enthalpy in data set [1] is -21.1 kcal/mol. Further, the Tm in data set [2] was found to be 57.2 °C.
For GCGTTCCAACGC ((((....)))), in that order: -27.7 kcal/mol and 55.6 °C.
Taken in the same sequence, the figures for GATACGACGAAAGTCATC (((..(((....)))))) were -10.6 kcal/mol and 24.6 °C.
Taken in the same sequence, the figures for GGTGCTGGAAACGGCATC (.(((.(....).))).) were -25.4 kcal/mol and 44.2 °C.
For the sequence GCATAGCGAAAGCAAAGC ((.(.((....)).).)), the folding enthalpy in data set [1] was -9.49 kcal/mol. Moreover, the Tm in data set [2] was found to be 32 °C.

These data come from the array DNA melting data of Ke et al. (doi:10.1101/2024.01.08.574731).
